Test results as given in ChEMBL document CHEMBL4130474, “Spirotriazoline oxindoles: A novel chemical scaffold with in vitro anticancer properties” (Eur J Med Chem, 2017).

Tests used:
HCT-116 [1] = assay: Antiproliferative activity in p53 (-/-) human HCT116 cells incubated for 72 hrs by MTS assay; assay type: functional, cell-based; conditions: HCT-116, 72 h
Method in brief: (§1)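 HCT116 p53(+/+) or p53(−/−) seeded at 1 × 10⁵ cells/mL, adhered 24 h, then treated 72 h with compounds diluted from DMSO stocks. Viability by MTS (CellTiter96 AQueous) with absorbance at 490 nm. Duplicate wells, three independent experiments; IC50 by non-linear regression.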

[2] = Selectivity index, ratio of IC50 for antiproliferative activity in HEK293T cells to IC50 for antiproliferative activity in human MDA-MB-231 cells; assay type: toxicity, cell-based; conditions: HEK293T cells versus MDA-MB-231 cells, read-out: Ratio IC50
Method in brief: (§2)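 Ratio of HEK 293T IC50 to MDA-MB-231 IC50 from 72 h MTT assays.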

[3] = Potency index, ratio of IC50 for antiproliferative activity in human MCF7 cells to IC50 for antiproliferative activity in human MDA-MB-231 cells; assay type: functional
[4] = Selectivity index, ratio of IC50 for antiproliferative activity in HEK293T cells to IC50 for antiproliferative activity in human MCF7 cells; assay type: toxicity, cell-based; conditions: HEK293T cells versus MCF7 cells, read-out: Ratio IC50
Method in brief: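 Ratio of HEK 293T IC50 to MCF-7 IC50 from 72 h MTT assays.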

MDA-MB-231 = assay: Antiproliferative activity in human MDA-MB-231 cells incubated for 72 hrs by MTT assay; assay type: functional, cell-based; conditions: MDA-MB-231, 72 h
Method in brief: (§3)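 Cells grown in RPMI 1640 with 10% FBS, penicillin/streptomycin; seeded at 2 × 10⁵ cells/mL, allowed to adhere 24 h, then exposed 72 h to compounds diluted in medium from DMSO stocks. MTT added after medium change, 3 h, formazan dissolved in DMSO, absorbance at 570 nm. Triplicate wells, at least 3 independent experiments; IC50 by non-linear regression.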

[5] = Potency index, ratio of IC50 for antiproliferative activity in human p53 (-/-) human HCT116 cells to IC50 for antiproliferative activity in human MDA-MB-231 cells; assay type: functional
[6] = Selectivity index, ratio of IC50 for antiproliferative activity in HEK293T cells to IC50 for antiproliferative activity in human p53 (-/-) human HCT116 cells; assay type: toxicity, cell-based; conditions: HEK293T cells versus p53 (-/-) HCT116 cells, read-out: Ratio IC50
[7] = Selectivity index, ratio of IC50 for antiproliferative activity in HEK293T cells to IC50 for antiproliferative activity in human p53 (+/+) human HCT116 cells; assay type: toxicity, cell-based; conditions: HEK293T cells versus p53 (+/+) HCT116 cells, read-out: Ratio IC50
HCT-116 [8] = assay: Antiproliferative activity in p53 (+/+) human HCT116 cells incubated for 72 hrs by MTS assay; assay type: functional, cell-based; conditions: HCT-116, 72 h; method in brief: as §1
HEK-293T = assay: Antiproliferative activity in human HEK293T cells incubated for 72 hrs by MTT assay; assay type: cell-based; method in brief: as §3
MCF7 = assay: Antiproliferative activity in human MCF7 cells incubated for 72 hrs by MTT assay; assay type: functional, cell-based; conditions: MCF7, 72 h; method in brief: as §3
[9] = Potency index, ratio of IC50 for antiproliferative activity in human p53 (+/+) human HCT116 cells to IC50 for antiproliferative activity in human MDA-MB-231 cells; assay type: functional
[10] = […], ratio of IC50 for antiproliferative activity in HEK293T cells to IC50 for antiproliferative activity in human MDA-MB-231 cells; assay type: toxicity, cell-based; conditions: HEK293T cells versus MDA-MB-231 cells, read-out: Ratio IC50; method in brief: as §2

COc1ccc(C2=N[C@@H](c3ccc(Cl)cc3)[C@@H](c3ccc(Cl)cc3)N2C(=O)N2CCNC(=O)C2)c(OC(C)C)c1 [NUTLIN-3]
IC50 (HCT-116 [1]): 47.8 µM

O=C1Nc2ccc(Br)cc2C12N(c1ccccc1)N=C(c1ccccc1)N2c1cccc(Cl)c1 (stereo not given)
selectivity ratio [2]: ≥ 2.4
Ratio IC50 [3]: >=2.4
selectivity ratio [4]: < 2
IC50 (MDA-MB-231): 3.5 µM
Ratio IC50 [5]: >=2.4
selectivity ratio [6]: < 2
selectivity ratio [7]: < 2
IC50 (HCT-116 [8]): 15.7 µM
IC50 (HEK-293T): 21.6 µM
IC50 (HCT-116 [1]): 17.8 µM
IC50 (MCF7): 21.4 µM
Ratio IC50 [9]: >=2.4

O=C1Nc2c(Cl)cccc2C12N(c1ccccc1)N=C(c1ccccc1)N2c1ccccc1 (stereo not given)
selectivity ratio [4]: 2.5 to 9.3
IC50 (MDA-MB-231): 8.9 µM
selectivity ratio [6]: 2.5 to 4.2
selectivity ratio [7]: 2.5 to 4.2
IC50 (HCT-116 [8]): 23.7 µM
IC50 (HEK-293T): > 100 µM
IC50 (HCT-116 [1]): 20.1 µM
IC50 (MCF7): 10.8 µM
selectivity ratio [10]: ≥ 2.5

O=C1Nc2ccc(Br)cc2[C@]12[C@@H](c1cccc(Cl)c1)C(c1ccccc1)=NN2c1ccccc1
IC50 (MDA-MB-231): 12.6 µM
IC50 (MCF7): 10 µM

O=C1Nc2ccccc2C12N(c1ccccc1Cl)N=C(c1cccc(Cl)c1)N2c1ccc(Cl)cc1 (stereo not given)
selectivity ratio [4]: 2.7
IC50 (MDA-MB-231): 14.5 µM
selectivity ratio [6]: < 2
selectivity ratio [7]: < 2
IC50 (HCT-116 [8]): 25.3 µM
IC50 (HEK-293T): 35 µM
IC50 (HCT-116 [1]): 34.6 µM
IC50 (MCF7): 13.1 µM

O=C1Nc2c(Cl)cccc2[C@]12[C@@H](c1ccccc1)C(c1ccccc1)=NN2c1ccccc1
selectivity ratio [4]: > 4.5
IC50 (MDA-MB-231): 16.9 µM
IC50 (HEK-293T): > 100 µM
IC50 (MCF7): 22.4 µM

O=C1Nc2ccccc2C12N(c1ccccc1)N=C(c1ccc(Cl)cc1)N2c1ccc(Cl)cc1 (stereo not given)
selectivity ratio [4]: 2.1
IC50 (MDA-MB-231): 8.2 µM
selectivity ratio [6]: < 2
selectivity ratio [7]: < 2
IC50 (HCT-116 [8]): 16.8 µM
IC50 (HEK-293T): 22.7 µM
IC50 (HCT-116 [1]): 18.5 µM
IC50 (MCF7): 10.9 µM

O=C1Nc2ccccc2C12N(c1ccccc1)N=C(c1ccccc1)N2c1ccccc1 (stereo not given)
IC50 (MDA-MB-231): 23.4 µM
IC50 (MCF7): 36.2 µM

O=C1Nc2ccccc2[C@]12[C@@H](c1ccccc1)C(c1ccccc1)=NN2c1ccccc1
IC50 (MCF7): > 100 µM

O=C1Nc2ccc(Br)cc2C12N(c1cccc(Cl)c1)N=C(c1ccccc1)N2c1cccc(Cl)c1 (stereo not given)
selectivity ratio [4]: < 2
IC50 (MDA-MB-231): 10.7 µM
selectivity ratio [6]: < 2
selectivity ratio [7]: < 2
IC50 (HCT-116 [8]): 12 µM
IC50 (HEK-293T): 16.9 µM
IC50 (HCT-116 [1]): 13.1 µM
IC50 (MCF7): 9.8 µM

O=C1Nc2ccc(Br)cc2C12N(c1ccccc1)N=C(c1ccccc1)N2c1ccc(F)c(Cl)c1 (stereo not given)
selectivity ratio [2]: ≥ 2.4
Ratio IC50 [3]: >=2.4
selectivity ratio [4]: < 2
IC50 (MDA-MB-231): 4.6 µM
Ratio IC50 [5]: >=2.4
selectivity ratio [6]: < 2
selectivity ratio [7]: < 2
IC50 (HCT-116 [8]): 13.5 µM
IC50 (HEK-293T): 16.6 µM
IC50 (HCT-116 [1]): 15.9 µM
IC50 (MCF7): 11 µM
Ratio IC50 [9]: >=2.4

O=C1Nc2ccccc2C12N(c1cccc(Cl)c1)N=C(c1ccccc1)N2c1ccc(Cl)cc1 (stereo not given)
selectivity ratio [4]: < 2
IC50 (MDA-MB-231): 15.7 µM
selectivity ratio [6]: < 2
selectivity ratio [7]: < 2
IC50 (HCT-116 [8]): 19.8 µM
IC50 (HEK-293T): 15.4 µM
IC50 (HCT-116 [1]): 18.5 µM
IC50 (MCF7): 14.2 µM

O=C1Nc2ccccc2C12N(c1ccc(Cl)cc1)N=C(c1ccccc1)N2c1ccc(Cl)cc1 (stereo not given)
selectivity ratio [4]: < 2
IC50 (MDA-MB-231): 9 µM
selectivity ratio [6]: < 2
selectivity ratio [7]: < 2
IC50 (HCT-116 [8]): 18.5 µM
IC50 (HEK-293T): 15.8 µM
IC50 (HCT-116 [1]): 18.7 µM
IC50 (MCF7): 10.1 µM

O=C1Nc2ccccc2C12N(c1ccccc1)N=C(c1ccccc1)N2c1ccc(F)c(Cl)c1 (stereo not given)
IC50 (MDA-MB-231): 32.3 µM
IC50 (MCF7): 19.5 µM
